Hits are enriched below; roughly 5.8% of the tested compounds scored in any of these assays.
KDM4C inh = KDM4C (human) demethylase inhibition | Q9H3R0 | GST-KDM4C 2-372, H3K9me3 peptide, LANCE TR-FRET | inhibition, % at 12.5 µM | 0.15% of 96,000 active | AID 720574;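 active means mean replicate inhibition above about 25%, with at least 55% of replicates also reaching it, limit read from the data, passing the limit was not always enough; inconclusive means only one of those two conditions met; inactive means neither condition met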
Target sequence (Q9H3R0 2-372 limits assumed): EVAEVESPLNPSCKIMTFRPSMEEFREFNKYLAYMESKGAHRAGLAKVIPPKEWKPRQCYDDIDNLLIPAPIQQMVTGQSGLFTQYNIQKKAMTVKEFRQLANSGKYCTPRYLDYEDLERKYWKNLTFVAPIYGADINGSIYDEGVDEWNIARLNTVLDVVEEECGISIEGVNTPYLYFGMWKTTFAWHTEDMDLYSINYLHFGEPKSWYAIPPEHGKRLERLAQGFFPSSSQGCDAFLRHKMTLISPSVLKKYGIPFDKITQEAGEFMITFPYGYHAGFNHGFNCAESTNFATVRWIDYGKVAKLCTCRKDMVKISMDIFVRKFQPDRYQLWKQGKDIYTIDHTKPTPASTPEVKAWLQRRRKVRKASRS
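Material: N-terminal GST-fused human GASC-1 (KDM4C) fragment, residues 2-372. Input: 10 nM enzyme. Incubation: enzyme reaction 30 min, then detection 60 min, both room temperature. Doses: one test concentration per compound. Read-out basis: inhibition from TR-FRET ratio decrease. Detection: LANCE TR-FRET, excitation 340 nm, emissions 618 and 671 nm.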
IDH1 mut inh = IDH1 R132H (human) inhibition; O75874; IDH1 R132H reductase, diaphorase/resazurin fluorescence, 60 min; inhibition, % at 10 µM; 0.18% of 70,000 active; AID 624101; in the data active means inhibition above about 34%; inconclusive means no clear call, values can overlap the other calls; inactive means below about 11%;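 further: 0% = DMSO and 100% = no enzyme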
Pf Dd2 inh = blocks growth of Plasmodium falciparum Dd2 parasites | P. falciparum Dd2 growth, SYBR Green, 72 h; stronger effect = lower value | activity change, % at 10 µM | 2.3% of 94,000 active | AID 1159554; in the data active means activity change below about -80%; inconclusive means no clear call, values can overlap the other calls
T cruzi growth-1 = T. cruzi proliferation inhibition | T. cruzi beta-gal in NIH3T3, GalScreen luminescence, 90 h | inhibition, % at 8.34 µM | 5.9% of 77,000 active;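 active means mean inhibition above about 93%, with at least 55% of replicates each passing it, limit read from the data, passing the limit was not always enough; inconclusive means only one of those two conditions holds; inactive means neither condition holds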
T cruzi growth-2 = blocks T. cruzi growth in NIH3T3 host cells; 72% of 5,600 active; shares compounds with T cruzi growth-1; inhibition, % at 8.35 µM; T. cruzi beta-gal in NIH3T3, GalScreen luminescence, 90 h;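 active means mean replicate inhibition above about 95% and at least 55% of replicates individually reaching it, limit read from the data; inconclusive means only one of the two criteria is met; inactive means neither criterion is met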
T cruzi growth-3 = inhibitors of T. cruzi proliferation; T. cruzi beta-gal in NIH3T3, GalScreen luminescence, 90 h; shares compounds with T cruzi growth-1; 21% of 5,600 active; inhibition, % at 2.09 µM;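 active means mean inhibition above about 95%, with at least 55% of replicates also reaching it, limit read from the data; inconclusive means meets just one of the two conditions; inactive means meets neither condition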;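 further: plate controls were neutral control median for no effect and positive control median for full effect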
3T3 cytotox = NIH/3T3 (mouse) viability loss | shares compounds with T cruzi growth-1 | NIH/3T3 viability, CellTiter-Glo ATP luminescence, 90 h | AID 651742 | 14% of 5,600 active | cytotoxicity (signal decrease), % at 8.35 µM;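 active means mean signal decrease across replicates above about 35% based on untreated-well scatter, with enough replicates individually passing, limit read from the data; inconclusive means no rule stated though some were filed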;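 further: 0% = median of neutral control wells and 100% = median of positive control wells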
NIH3T3 tox 2 = NIH/3T3 (mouse) viability loss. AID 651744. inhibition, % at 24.9 µM. shares compounds with T cruzi growth-1. 56% of 5,600 active. NIH/3T3 viability, CellTiter-Glo ATP luminescence, 90 h;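 active means mean loss of cell viability signal at or above a set limit, and enough replicates individually reaching it; inconclusive means meets only the mean limit or only the replicate share; inactive means meets neither condition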;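 further: 0% = median of neutral control wells and 100% = median of positive control wells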
Starred values were filed as active, the others as inactive.

Screening O=C(CSc1n[nH]c(-c2ccc(Cl)cc2)n1)Nc1ccc(F)c(Cl)c1 returned IDH1 mut inh 0.
`NC(=O)CSc1nnc(Cc2ccccc2)n1-c1ccccc1` gave IDH1 mut inh -1.
NC(=O)CSc1ncn(-c2ccccc2)n1 was read as IDH1 mut inh 0.
O=C(C1CCCC1)N1CCCCN2[C@H](CO)[C@@H](c3ccc(C#CC4CC4)cc3)[C@@H]2C1 was read as Pf Dd2 inh 0, T cruzi growth-1 113*, T cruzi growth-2 99*, T cruzi growth-3 74, 3T3 cytotox 19 and NIH3T3 tox 2 17.
C[C@@H]1CCCCO[C@@H](CN(C)S(=O)(=O)c2ccc(Cl)cc2)[C@H](C)CN([C@@H](C)CO)C(=O)c2cc(NC(=O)Nc3ccc4c(c3)OCO4)ccc2O1 was read as KDM4C inh 0, IDH1 mut inh 2, Pf Dd2 inh -65, T cruzi growth-1 103*, T cruzi growth-2 110*, T cruzi growth-3 80, 3T3 cytotox -2 and NIH3T3 tox 2 -11.
`COc1ccc(NC(=O)N2CCCCN3[C@H](C2)[C@H](c2ccc(C#Cc4ccccc4)cc2)[C@@H]3CO)cc1` gave Pf Dd2 inh -2, T cruzi growth-1 99*, T cruzi growth-2 109*, T cruzi growth-3 57, 3T3 cytotox 27 and NIH3T3 tox 2 56*.
Cc1ccc(Nc2nc(Oc3ccc(=O)[nH]n3)nc(N3CCOCC3)n2)cc1 was read as IDH1 mut inh 0.
`C[C@@H]1CCCCO[C@@H](CN(C)S(=O)(=O)c2ccccc2)[C@@H](C)CN([C@H](C)CO)C(=O)c2cc(NC(=O)Nc3ccccc3)ccc2O1` gave KDM4C inh 0, IDH1 mut inh 0, Pf Dd2 inh -59 and T cruzi growth-1 36.
O=C(NCC1CC1)[C@@H]1[C@@H](CO)[C@@H]2Cn3c(ccc(-c4cccnc4)c3=O)[C@@H]2N1C(=O)NC1CCCC1 was read as KDM4C inh 3, Pf Dd2 inh 2, T cruzi growth-1 inconclusive, T cruzi growth-2 -1, T cruzi growth-3 32, 3T3 cytotox -6 and NIH3T3 tox 2 15.
For COc1cccc(S(=O)(=O)N(C)C[C@@H]2OCc3cn(nn3)CCCC(=O)N([C@@H](C)CO)C[C@H]2C)c1 the results were KDM4C inh 0, IDH1 mut inh -1, Pf Dd2 inh 5, T cruzi growth-1 inconclusive, T cruzi growth-2 94, T cruzi growth-3 4, 3T3 cytotox 7 and NIH3T3 tox 2 15.
`O=C(C[C@H]1CC[C@@H]2[C@H](COC[C@H](O)CN2C(=O)Nc2ccc(Cl)cc2)O1)NCCc1ccncc1` gave KDM4C inh 0, Pf Dd2 inh 10, T cruzi growth-1 109*, T cruzi growth-2 91, T cruzi growth-3 83, 3T3 cytotox 10 and NIH3T3 tox 2 25.
O=C(CN1C(=O)C2C3C=CC(C4CC34)C2C1=O)Nc1ccc(Oc2ccc(Br)cc2)cc1 (configuration not stated) was read as IDH1 mut inh 0.
For CO[C@H]1CN(C)C(=O)c2cc(NS(=O)(=O)c3cccc(F)c3)ccc2OC[C@@H](C)N(Cc2cc(F)ccc2F)C[C@@H]1C the results were KDM4C inh -1, IDH1 mut inh 0, Pf Dd2 inh 4, T cruzi growth-1 112*, T cruzi growth-2 110*, T cruzi growth-3 26, 3T3 cytotox -7 and NIH3T3 tox 2 13.
`Cn1c(SCc2nc3ccccc3c(=O)[nH]2)nnc1-c1cc2cc(Br)ccc2o1` gave IDH1 mut inh 0.
CCCC#Cc1ccc([C@H]2[C@@H](CO)N3CCCCN(Cc4cccnc4)C[C@@H]23)cc1 was read as KDM4C inh 1, Pf Dd2 inh -57, T cruzi growth-1 110*, T cruzi growth-2 101*, T cruzi growth-3 83, 3T3 cytotox 43* and NIH3T3 tox 2 78*.
`C[C@@H]1CN([C@H](C)CO)C(=O)c2c(c3ccccc3n2C)-c2ccccc2CO[C@@H]1CN(C)S(=O)(=O)c1ccccc1` gave KDM4C inh -3, Pf Dd2 inh -9 and T cruzi growth-1 26.
Screening C[C@@H]1CN([C@@H](C)CO)C(=O)Cc2cc(NS(=O)(=O)c3ccc(F)cc3)ccc2O[C@H]1CN(C)CC1CCCCC1 returned KDM4C inh 2, IDH1 mut inh 2, Pf Dd2 inh -18, T cruzi growth-1 106*, T cruzi growth-2 112*, T cruzi growth-3 54, 3T3 cytotox 6 and NIH3T3 tox 2 103*.
`C[C@H](CO)N1C[C@H](C)[C@@H](CN(C)CC2CCCCC2)OCCCC[C@H](C)Oc2ccc(NC(=O)Nc3ccc(F)cc3)cc2C1=O` gave KDM4C inh -1, IDH1 mut inh 0, Pf Dd2 inh -70, T cruzi growth-1 114*, T cruzi growth-2 98*, T cruzi growth-3 111*, 3T3 cytotox 24 and NIH3T3 tox 2 103*.
For CCc1cnc(N2[C@H](C#N)[C@H](c3ccc(C#CC(C)C)cc3)[C@@H]2CO)s1 the results were KDM4C inh -1, Pf Dd2 inh -38, T cruzi growth-1 96*, T cruzi growth-2 100*, T cruzi growth-3 113*, 3T3 cytotox 6 and NIH3T3 tox 2 0.
For C[C@@H]1CN([C@H](C)CO)C(=O)c2cc(/C=C/c3ccccc3)cnc2O[C@H]1CN(C)Cc1ccccc1 the results were KDM4C inh 1, IDH1 mut inh 0, Pf Dd2 inh -38, T cruzi growth-1 114*, T cruzi growth-2 113*, T cruzi growth-3 98*, 3T3 cytotox 13 and NIH3T3 tox 2 105*.
`COc1ccccc1NC(=O)CSC1CC(=O)N(c2ccc(F)cc2)C1=O` (configuration not stated) gave IDH1 mut inh 0.
Cn1c(Cc2cccc3ccccc23)nnc1SCC(=O)N1CCc2ccccc21 was read as IDH1 mut inh -1.
For COc1ccc(NC(=O)N(C)C[C@@H]2Oc3ccc(NC(=O)CCC(F)(F)F)cc3C(=O)N([C@H](C)CO)C[C@H]2C)cc1 the results were KDM4C inh 0, IDH1 mut inh 1, Pf Dd2 inh 8, T cruzi growth-1 101*, T cruzi growth-2 75, T cruzi growth-3 5, 3T3 cytotox -11 and NIH3T3 tox 2 0.
Screening CO[C@@H]1CN(C)C(=O)c2ccc(NC(=O)c3nc4ccccc4s3)cc2OC[C@@H](C)N(Cc2ccncc2)C[C@@H]1C returned KDM4C inh 0, IDH1 mut inh 4 and Pf Dd2 inh -72.
CCn1c(SCC(=O)Nc2ccccc2C(F)(F)F)nnc1-c1cccc([N+](=O)[O-])c1 was read as IDH1 mut inh 0.

Bioassay records as filed in PubChem.
